Common to all, as to format: functional
The test system of test [1] is Staphylococcus aureus. Nature of the test: Antibacterial activity against Staphylococcus aureus ATCC 29213 after 16 hrs by agar dilution method. Particulars: ATCC 29213, 16 h. The gist of the method:
(§1)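 Agar dilution in LB agar with compound (from methanol solutions) at final 0.5–64 μg/ml per plate. Strains grown 16 h at 37 °C, 250 rpm in LB broth, adjusted to OD600 0.25±0.05, diluted 10^4-fold; 2 μl spotted per plate, incubated 16 h at 37 °C. MIC = lowest concentration with no visible colonies; at least two independent experiments. Linezolid and PTM as controls.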

The test system of test [2] is Staphylococcus aureus. Briefly: Antibacterial activity against methicillin-sensitive Staphylococcus aureus isolate 1 after 16 hrs by agar dilution method. Particulars: isolate 1, 16 h. In short, it runs like this: as §1
In test [3] the test system is Staphylococcus aureus. Briefly: Antibacterial activity against methicillin-sensitive Staphylococcus aureus isolate 2 after 16 hrs by agar dilution method. Particulars: isolate 2, 16 h. In short, it runs like this:
as §1

The test system of test [4] is Staphylococcus aureus. Nature of the test: Antibacterial activity against methicillin-resistant Staphylococcus aureus isolate 3 after 16 hrs by agar dilution method. Particulars: isolate 3, 16 h. The gist of the method:
as §1

In test [5] the test system is Staphylococcus aureus. Briefly: Antibacterial activity against methicillin-resistant Staphylococcus aureus isolate 4 after 16 hrs by agar dilution method. Particulars: isolate 4, 16 h. In short, it runs like this:
as §1

Test [6] has as its system Staphylococcus aureus. Nature of the test: Antibacterial activity against methicillin-resistant Staphylococcus aureus isolate 5 after 16 hrs by agar dilution method. Particulars: isolate 5, 16 h. The gist of the method: as §1
The test system of test [7] is Staphylococcus aureus. Briefly: Antibacterial activity against methicillin-resistant Staphylococcus aureus isolate 6 after 16 hrs by agar dilution method. Particulars: isolate 6, 16 h. The gist of the method:
as §1

Results on 19 molecules are retold here after ChEMBL document CHEMBL4257590, “Semisynthesis of Platensimycin Derivatives with Antibiotic Activities in Mice via Suzuki-Miyaura Cross-Coupling Reactions” (J Med Chem, 2018).

In brackets after ≈: the same amount, converted by molar mass.

Regarding `C[C@]12C[C@@]34C=C(c5ccccc5-c5ccccc5)C(=O)[C@@](C)(CCC(=O)Nc5c(O)ccc(C(=O)O)c5O)[C@@H]3[C@H](C[C@H]1C4)O2`, the MIC was found to be 4 µg/mL (≈ 6.74 µM) in the test with Staphylococcus aureus [1]; 8 µg/mL (≈ 13.5 µM) against Staphylococcus aureus [2]; 8 µg/mL (≈ 13.5 µM) against Staphylococcus aureus [3]; 8 µg/mL (≈ 13.5 µM) against Staphylococcus aureus [4]; 8 µg/mL (≈ 13.5 µM) with Staphylococcus aureus [5]; 8 µg/mL (≈ 13.5 µM) in the test on Staphylococcus aureus [6]. The molecule also came in with an MIC in the test on Staphylococcus aureus [7] of 8 µg/mL (≈ 13.5 µM).

As to `COc1ccccc1C1=C[C@]23C[C@@H]4C[C@H](O[C@@]4(C)C2)[C@H]3[C@](C)(CCC(=O)Nc2c(O)ccc(C(=O)O)c2O)C1=O`, the MIC was found to be 8 µg/mL (≈ 14.6 µM) in the test on Staphylococcus aureus [1]; 8 µg/mL (≈ 14.6 µM) in the test with Staphylococcus aureus [2]; 16 µg/mL (≈ 29.2 µM) in the test on Staphylococcus aureus [3]; 16 µg/mL (≈ 29.2 µM) with Staphylococcus aureus [4]; 16 µg/mL (≈ 29.2 µM) in the test on Staphylococcus aureus [5]; 16 µg/mL (≈ 29.2 µM) in the test with Staphylococcus aureus [6]. Further, the MIC against Staphylococcus aureus [7] came out at 16 µg/mL (≈ 29.2 µM).

Consider `C[C@]12C[C@@]34C=C(c5ccc(Br)cc5)C(=O)[C@@](C)(CCC(=O)Nc5c(O)ccc(C(=O)O)c5O)[C@@H]3[C@H](C[C@H]1C4)O2`, for which the MIC came out at 2 µg/mL (≈ 3.35 µM) against Staphylococcus aureus [1]; 2 µg/mL (≈ 3.35 µM) against Staphylococcus aureus [2]; 4 µg/mL (≈ 6.71 µM) in the test on Staphylococcus aureus [3]; 4 µg/mL (≈ 6.71 µM) against Staphylococcus aureus [4]; 4 µg/mL (≈ 6.71 µM) in the test on Staphylococcus aureus [5]; 2 µg/mL (≈ 3.35 µM) in the test on Staphylococcus aureus [6]. Also, in the test with Staphylococcus aureus [7], the lowest concentration to inhibit growth (MIC) was 2 µg/mL (≈ 3.35 µM).

With `C[C@]12C[C@@]34C=C(c5ccc(C=O)cc5)C(=O)[C@@](C)(CCC(=O)Nc5c(O)ccc(C(=O)O)c5O)[C@@H]3[C@H](C[C@H]1C4)O2`, the MIC was 32 µg/mL (≈ 58.7 µM) against Staphylococcus aureus [1]; 16 µg/mL (≈ 29.3 µM) against Staphylococcus aureus [2]; 16 µg/mL (≈ 29.3 µM) in the test with Staphylococcus aureus [3]; 32 µg/mL (≈ 58.7 µM) in the test on Staphylococcus aureus [4]; 32 µg/mL (≈ 58.7 µM) against Staphylococcus aureus [5]; 32 µg/mL (≈ 58.7 µM) in the test with Staphylococcus aureus [6]. The MIC with Staphylococcus aureus [7] was found to be 32 µg/mL (≈ 58.7 µM).

For `C[C@]12C[C@@]34C=C(c5cc(Cl)cc(Cl)c5)C(=O)[C@@](C)(CCC(=O)Nc5c(O)ccc(C(=O)O)c5O)[C@@H]3[C@H](C[C@H]1C4)O2`, the minimal inhibitory concentration (MIC) in the test on Staphylococcus aureus [1], with Staphylococcus aureus [2], with Staphylococcus aureus [3], with Staphylococcus aureus [4], against Staphylococcus aureus [5] and against Staphylococcus aureus [6] was 8 µg/mL (≈ 13.6 µM) throughout. In the test on Staphylococcus aureus [7], this molecule had an MIC of 8 µg/mL (≈ 13.6 µM).

Consider `Cc1ccc(C2=C[C@]34C[C@@H]5C[C@H](O[C@@]5(C)C3)[C@H]4[C@](C)(CCC(=O)Nc3c(O)ccc(C(=O)O)c3O)C2=O)cc1`, for which the MIC came to 8 µg/mL (≈ 15 µM) in the test with Staphylococcus aureus [1]; 8 µg/mL (≈ 15 µM) in the test on Staphylococcus aureus [2]; 8 µg/mL (≈ 15 µM) against Staphylococcus aureus [3]; 8 µg/mL (≈ 15 µM) with Staphylococcus aureus [4]; 16 µg/mL (≈ 30.1 µM) against Staphylococcus aureus [5]; 16 µg/mL (≈ 30.1 µM) in the test with Staphylococcus aureus [6]. Besides, in the test on Staphylococcus aureus [7], the MIC stood at 16 µg/mL (≈ 30.1 µM).

For the molecule `C[C@]12C[C@@]34C=C(c5cccc(-c6ccccc6)c5)C(=O)[C@@](C)(CCC(=O)Nc5c(O)ccc(C(=O)O)c5O)[C@@H]3[C@H](C[C@H]1C4)O2`, the MIC against Staphylococcus aureus [1], against Staphylococcus aureus [2], with Staphylococcus aureus [3], with Staphylococcus aureus [4], with Staphylococcus aureus [5] and in the test on Staphylococcus aureus [6] was 8 µg/mL (≈ 13.5 µM) throughout. The same molecule displayed an MIC against Staphylococcus aureus [7] of 8 µg/mL (≈ 13.5 µM).

As for `C[C@]12C[C@@]34C=C(c5cccc(OC(F)(F)F)c5)C(=O)[C@@](C)(CCC(=O)Nc5c(O)ccc(C(=O)O)c5O)[C@@H]3[C@H](C[C@H]1C4)O2`, the MIC against Staphylococcus aureus [1], in the test with Staphylococcus aureus [2], in the test on Staphylococcus aureus [3], against Staphylococcus aureus [4], in the test with Staphylococcus aureus [5] and against Staphylococcus aureus [6] was 8 µg/mL (≈ 13.3 µM) throughout. Besides, 8 µg/mL (≈ 13.3 µM) was the least that counted as inhibitory against Staphylococcus aureus [7] (MIC).

Take `C[C@]12C[C@@]34C=C(c5ccc(-c6ccccc6)cc5)C(=O)[C@@](C)(CCC(=O)Nc5c(O)ccc(C(=O)O)c5O)[C@@H]3[C@H](C[C@H]1C4)O2`: the MIC against Staphylococcus aureus [1] was 4 µg/mL (≈ 6.74 µM); in the test with Staphylococcus aureus [2], 8 µg/mL (≈ 13.5 µM); against Staphylococcus aureus [3], 8 µg/mL (≈ 13.5 µM); in the test on Staphylococcus aureus [4] it was 8 µg/mL (≈ 13.5 µM); with Staphylococcus aureus [5] it was 8 µg/mL (≈ 13.5 µM); against Staphylococcus aureus [6], 8 µg/mL (≈ 13.5 µM). Further, in the test with Staphylococcus aureus [7], the MIC worked out at 8 µg/mL (≈ 13.5 µM).

On to `Cc1ccccc1C1=C[C@]23C[C@@H]4C[C@H](O[C@@]4(C)C2)[C@H]3[C@](C)(CCC(=O)Nc2c(O)ccc(C(=O)O)c2O)C1=O`, for which the MIC stood at 8 µg/mL (≈ 15 µM) in the test with Staphylococcus aureus [1]; 8 µg/mL (≈ 15 µM) in the test with Staphylococcus aureus [2]; 16 µg/mL (≈ 30.1 µM) against Staphylococcus aureus [3]; 16 µg/mL (≈ 30.1 µM) in the test with Staphylococcus aureus [4]; 16 µg/mL (≈ 30.1 µM) in the test with Staphylococcus aureus [5]; 16 µg/mL (≈ 30.1 µM) with Staphylococcus aureus [6]. The MIC against Staphylococcus aureus [7] was 16 µg/mL (≈ 30.1 µM).

Take `C[C@]12C[C@@]34C=C(c5cc6ccccc6c6ccccc56)C(=O)[C@@](C)(CCC(=O)Nc5c(O)ccc(C(=O)O)c5O)[C@@H]3[C@H](C[C@H]1C4)O2`: the MIC was 2 µg/mL (≈ 3.24 µM) in the test on Staphylococcus aureus [1]; 2 µg/mL (≈ 3.24 µM) with Staphylococcus aureus [2]; 2 µg/mL (≈ 3.24 µM) against Staphylococcus aureus [3]; 4 µg/mL (≈ 6.48 µM) in the test with Staphylococcus aureus [4]; 2 µg/mL (≈ 3.24 µM) against Staphylococcus aureus [5]; 4 µg/mL (≈ 6.48 µM) in the test on Staphylococcus aureus [6]. In the test with Staphylococcus aureus [7], this molecule registered an MIC of 2 µg/mL (≈ 3.24 µM).

Consider `C[C@]12C[C@@]34C=C(c5cccc(C(F)(F)F)c5)C(=O)[C@@](C)(CCC(=O)Nc5c(O)ccc(C(=O)O)c5O)[C@@H]3[C@H](C[C@H]1C4)O2`, for which the MIC came out at 4 µg/mL (≈ 6.83 µM) in the test on Staphylococcus aureus [1]; 4 µg/mL (≈ 6.83 µM) in the test with Staphylococcus aureus [2]; 8 µg/mL (≈ 13.7 µM) with Staphylococcus aureus [3]; 8 µg/mL (≈ 13.7 µM) in the test on Staphylococcus aureus [4]; 8 µg/mL (≈ 13.7 µM) in the test with Staphylococcus aureus [5]; 8 µg/mL (≈ 13.7 µM) with Staphylococcus aureus [6]. The molecule also displayed an MIC with Staphylococcus aureus [7] of 8 µg/mL (≈ 13.7 µM).

With `C[C@]12C[C@@]34C=C(c5cccc(O)c5)C(=O)[C@@](C)(CCC(=O)Nc5c(O)ccc(C(=O)O)c5O)[C@@H]3[C@H](C[C@H]1C4)O2`, the MIC in the test with Staphylococcus aureus [1], against Staphylococcus aureus [2], in the test on Staphylococcus aureus [3], against Staphylococcus aureus [4], against Staphylococcus aureus [5] and against Staphylococcus aureus [6] was 32 µg/mL (≈ 60 µM) throughout. Moreover, the MIC in the test with Staphylococcus aureus [7] was 32 µg/mL (≈ 60 µM).

In the case of `C[C@]12C[C@@]34C=C(c5ccccc5)C(=O)[C@@](C)(CCC(=O)Nc5c(O)ccc(C(=O)O)c5O)[C@@H]3[C@H](C[C@H]1C4)O2`, the MIC against Staphylococcus aureus [1], against Staphylococcus aureus [2], against Staphylococcus aureus [3], against Staphylococcus aureus [4], with Staphylococcus aureus [5] and against Staphylococcus aureus [6] was 16 µg/mL (≈ 30.9 µM) throughout. The molecule further had an MIC in the test with Staphylococcus aureus [7] of 16 µg/mL (≈ 30.9 µM).

Turning to `CC(=O)NC[C@H]1CN(c2ccc(N3CCOCC3)c(F)c2)C(=O)O1` [LINEZOLID], the MIC with Staphylococcus aureus [1], with Staphylococcus aureus [2], with Staphylococcus aureus [3], with Staphylococcus aureus [4], with Staphylococcus aureus [5] and against Staphylococcus aureus [6] was 1 µg/mL (≈ 2.96 µM) in each case. Moreover, the MIC against Staphylococcus aureus [7] worked out at 1 µg/mL (≈ 2.96 µM).

`CCCCCc1ccc(C2=C[C@]34C[C@@H]5C[C@H](O[C@@]5(C)C3)[C@H]4[C@](C)(CCC(=O)Nc3c(O)ccc(C(=O)O)c3O)C2=O)cc1`: the MIC in the test on Staphylococcus aureus [1], against Staphylococcus aureus [2], against Staphylococcus aureus [3], in the test with Staphylococcus aureus [4], in the test with Staphylococcus aureus [5] and against Staphylococcus aureus [6] was 4 µg/mL (≈ 6.81 µM) each time. Inhibition of growth with Staphylococcus aureus [7] (MIC) required 4 µg/mL (≈ 6.81 µM).

For the molecule `Cc1cc(C)cc(C2=C[C@]34C[C@@H]5C[C@H](O[C@@]5(C)C3)[C@H]4[C@](C)(CCC(=O)Nc3c(O)ccc(C(=O)O)c3O)C2=O)c1`, the MIC in the test with Staphylococcus aureus [1], with Staphylococcus aureus [2], with Staphylococcus aureus [3], in the test on Staphylococcus aureus [4], with Staphylococcus aureus [5] and against Staphylococcus aureus [6] was 4 µg/mL (≈ 7.33 µM) throughout. For the same molecule, the MIC in the test with Staphylococcus aureus [7] was determined as 4 µg/mL (≈ 7.33 µM).

As for `Cc1cccc(C2=C[C@]34C[C@@H]5C[C@H](O[C@@]5(C)C3)[C@H]4[C@](C)(CCC(=O)Nc3c(O)ccc(C(=O)O)c3O)C2=O)c1`, the MIC came to 8 µg/mL (≈ 15 µM) with Staphylococcus aureus [1]; 4 µg/mL (≈ 7.52 µM) against Staphylococcus aureus [2]; 4 µg/mL (≈ 7.52 µM) against Staphylococcus aureus [3]; 8 µg/mL (≈ 15 µM) in the test on Staphylococcus aureus [4]; 8 µg/mL (≈ 15 µM) with Staphylococcus aureus [5]; 8 µg/mL (≈ 15 µM) in the test on Staphylococcus aureus [6]. Also, the MIC against Staphylococcus aureus [7] was found to be 8 µg/mL (≈ 15 µM).

For the molecule `C[C@]12C[C@@]34C=C(c5ccc6ccccc6c5)C(=O)[C@@](C)(CCC(=O)Nc5c(O)ccc(C(=O)O)c5O)[C@@H]3[C@H](C[C@H]1C4)O2`, the MIC in the test with Staphylococcus aureus [1], with Staphylococcus aureus [2], against Staphylococcus aureus [3], in the test on Staphylococcus aureus [4], in the test with Staphylococcus aureus [5] and against Staphylococcus aureus [6] was 8 µg/mL (≈ 14.1 µM) throughout. In the test on Staphylococcus aureus [7], this molecule had an MIC of 8 µg/mL (≈ 14.1 µM).
